Data reported in PMC3984478 (Cancer cell, 2012).

Experiments:
OCI-Ly10 cells = test: Growth inhibition, ATP-based luminescent assay; format: cell-based, human; conditions: 48 hr
Outline: (§1)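 Cells received a single dose of test compound over a concentration range and proliferation was read at 48 hr by luminescent ATP quantification. Luminescence was converted to cell number using per-line standard curves built from trypan blue counts. Viability was normalised to controls and expressed as 1 − fractional viability, and GI25/GI50 were fitted. Experiments were run three times in triplicate.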

U2932 cells = test: Growth inhibition, ATP-based luminescent assay; format: cell-based, human; conditions: 48 hr
Outline: as §1

OCI-Ly3 cells = test: Growth inhibition, ATP-based luminescent assay; format: cell-based, human; conditions: 48 hr
Outline: as §1

[1] = system: nuclear c-REL in HBL-1 cells; test: c-REL flow cytometry of whole cells or isolated nuclei; format: cell-based, human; conditions: 200 nM MI-2 or 50 µM Z-VRPR-FMK, 24 hr
Outline: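 HBL-1 cells were exposed for 24 hr to 200 nM test compound, to 50 µM Z-VRPR-FMK as positive control, or to vehicle. c-REL was then measured by flow cytometry in whole cells and in isolated nuclei.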

HBL-1 cells [2] = test: Growth inhibition, ATP-based luminescent assay; format: cell-based, human
Outline: as §1

[3] = system: GCB-DLBCL cell lines (OCI-Ly7 and OCI-Ly1); test: Growth inhibition, ATP-based luminescent assay; format: cell-based, human; conditions: 48 hr
Outline: as §1

HLY-1 cells = test: Growth inhibition, ATP-based luminescent assay; format: cell-based, human; conditions: 48 hr
Outline: as §1

TMD8 cells = test: Growth inhibition, ATP-based luminescent assay; format: cell-based, human
Outline: as §1

[4] = system: nuclear c-REL and p65 in HBL-1 and TMD8 cells; test: Western blots for c-REL and p65 in nuclear extracts; format: cell-based, human; conditions: 24 hr, 200 nM for HBL-1 and 500 nM for TMD8
Outline: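 Nuclear extracts were prepared from HBL-1 cells (200 nM test compound) and TMD8 cells (500 nM) after 24 hr treatment and immunoblotted for c-REL and p65.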

[5] = biological target: LZ-MALT1 (recombinant MALT1 (340–789) fused with a leucine zipper dimerization motif) (Homo sapiens, UniProt Q9UDY8); test: LZ-MALT1 fluorescence activity assay; format: biochemical; conditions: preincubation with compound before Ac-LRSR-AMC
Outline: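 Recombinant MALT1 (340–789) fused to a leucine zipper dimerization motif was preincubated with test compound (0–25 µM) for 5–90 min. Ac-LRSR-AMC substrate was then added, and AMC release was read by fluorescence at 360 nm excitation and 465 nm emission. Percent inhibition was normalized and plotted against preincubation time.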

[6] = system: NF-κB reporter activity in HBL-1 cells; test: NF-κB reporter assay in HBL-1; format: cell-based, human; conditions: 200 nM
Outline: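 NF-κB luciferase reporter in HBL-1 cells treated with 200 nM test compound, 50 µM Z-VRPR-FMK or vehicle for 8 and 24 hr. Activity is given as % of vehicle, normalised to an internal control. Statistics used ANOVA with Bonferroni post-test.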

HBL-1 cells [7] = test: Intracellular concentration by LC-MS; format: in vitro ADME, human
Outline: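 HBL-1 cells were exposed to 0.02, 0.2 or 2 µM test compound for 2 hr, washed three times, and intracellular compound was quantified by LC-MS. For free-drug kinetics, cells at 0.2 µM were sampled at 30 min and at 2, 6, 12, 24 and 48 hr.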

[8] = system: ABC-DLBCL cell lines HBL-1 and TMD8; test: Caspase-3/7 cleavage assay; format: cell-based, human
Outline: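 Caspase-3/7 cleavage assay run within 48 hr of exposure to increasing concentrations of test compound.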

HBL-1 and TMD8 cells = test: Trypan blue cell number and Annexin V+ DAPI− apoptosis time course, 14 days; format: cell-based, human; conditions: treated daily at GI25 and GI50, 14 days
Outline: (§2)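 Cell lines were dosed with test compound every 24 hr. Every 48 hr for 14 days, cells were counted by trypan blue exclusion and apoptosis was measured as Annexin V+ DAPI− by flow cytometry. Cell number is expressed as % of vehicle at each time point.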

OCI-Ly1 = test: CFSE dilution proliferation assay; format: cell-based, human; conditions: increasing concentrations, 48, 72, and 96 hr
Outline: (§3)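 Cells were exposed to increasing concentrations of test compound, and CFSE dilution was read by flow cytometry at 48, 72 and 96 hr. 2 × 10^4 cells were acquired per sample, and DAPI staining was used to gate viable cells for analysis.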

[9] = biological target: MALT1 active site mutant C464A (Homo sapiens, UniProt Q9UDY8, C464A); test: LC-MS covalent modification, mutant; format: binding
HBL-1 cells [10] = test: Recovery of cells after a single dose; format: cell-based, human; conditions: 0.2 µM dose level
HBL-1 xenografts = test: HBL-1 xenograft in NOD-SCID mice; format: in vivo; conditions: IP 25 mg/kg/day, 14 injections
Outline: (§4)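 Eight-week-old male NOD-SCID (NOD.CB17-Prkdcscid/J) mice received 10^7 low-passage cells subcutaneously in 50% Matrigel in the right flank. At an average tumour size of 120 mm3, mice were randomised to test compound 25 mg/kg/day IP or vehicle (5% DMSO) for 14 consecutive days and sacrificed 24 hr after the 14th injection. Caliper volume, (smallest diameter² × largest)/2, was taken three times weekly. Ki-67 IHC was counted per high-power field.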

caspase-9 = caspase-9 (Homo sapiens, UniProt P55211); test: Caspase selectivity; format: biochemical
[11] = system: ABC-DLBCL cell lines HBL-1 and TMD8, GCB-DLBCL cell line OCI-Ly1; design: species or system human; conditions: 48 hr, cell-based assays
Outline: as §1

C57BL/6 mice = test: Toxicity in mice; format: in vivo
[12] = system: Z-VRPR-FMK signature genes in HBL-1 and TMD8 cell lines; test: Gene expression profiling, GSEA; format: cell-based, human; conditions: GI50 concentrations (HBL-1 200 nM; TMD8 500 nM), 8 hr
[13] = system: primary human non-GCB DLBCL cells; test: Primary human DLBCL ex vivo viability, trypan blue; format: cell-based; conditions: 0.8 µM, 48 hr
Outline: (§5)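 Single-cell suspensions came from lymph-node biopsies of five DLBCL patients, prepared by physical disruption and density-gradient separation. GCB versus non-GCB status was assigned by Hans-criteria IHC. Cells were cultured in RPMI with 20% FBS and antibiotics and exposed to 0.8 µM test compound (1 µM for one patient) or DMSO in quadruplicate for 48 hr. Cell number and viability were counted by trypan blue and normalised to vehicle.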

[14] = system: MALT1-mediated cleavage of CYLD in HBL-1 cells; test: MALT1 cleavage of CYLD, western blotting and densitometry; format: cell-based, human
[15] = system: HBL-1, TMD8, and OCI-Ly10; test: CFSE dilution proliferation assay; format: cell-based, human; conditions: increasing concentrations, 48, 72, and 96 hr
Outline: as §3

caspase-3 = caspase-3 (Homo sapiens, UniProt P42574); test: Caspase selectivity; format: biochemical
OCI-Ly1 cells = test: Trypan blue cell number and Annexin V+ DAPI− apoptosis time course, 14 days; format: cell-based, human; conditions: treated daily at the doses used for TMD8, 14 days
Outline: as §2

[16] = system: NF-κB reporter in 293T cells expressing MALT1 WT; test: NF-κB reporter assay, PMA/ionomycin, BCL10 + MALT1 WT; format: cell-based; conditions: 2 µM pretreatment 30 min, PMA/ionomycin 2 hr
[17] = biological target: MALT1 paracaspase domain (329–728) (Homo sapiens, UniProt Q9UDY8); test: LC-MS covalent modification; format: binding
OCI-Ly1 xenografts = test: OCI-Ly1 xenograft in NOD-SCID mice; format: in vivo; conditions: IP 25 mg/kg/day, 14 injections
Outline: as §4

[18] = biological target: paracaspase domain of MALT1 (residues 329–728) (Homo sapiens, UniProt Q9UDY8); test: HSQC NMR binding
[19] = system: NF-κB reporter in 293T cells expressing MALT1 C464A; test: NF-κB reporter assay, PMA/ionomycin, BCL10 + MALT1 C464A; format: cell-based; conditions: 2 µM pretreatment 30 min, PMA/ionomycin 2 hr
caspase-3/7 activity = test: Cell-based caspase-3/7 activity and apoptosis inhibition; conditions: at concentrations that suppress MALT1
HBL-1 cells [20] = test: BrdU incorporation-DAPI cell cycle; format: cell-based, human; conditions: 24 and 48 hr
Outline: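 HBL-1 cells were treated with test compound for 24 and 48 hr, then pulse-labelled with BrdU and co-stained with DAPI. Cell-cycle phases (S, G1-0, sub-G0) were read by flow cytometry. Data are mean ± SD of two independent experiments.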

[21] = system: MALT1 substrate cleavage in HBL-1 and TMD8 cell lines; test: Cleavage of MALT1 substrates A20, BCL10, RELB, western blot with MG-132; format: cell-based, human; conditions: 2 µM, 30 min, then 5 µM MG-132 for 1 or 2 hr
Outline: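 HBL-1 and TMD8 cells were pretreated for 30 min with 2 µM test compound or vehicle. Proteasome inhibitor MG-132 (5 µM) was then added for a further 1 or 2 hr so that cleaved substrate forms could accumulate. Western blots were probed for A20, RELB and BCL10, and cleavage products were identified by band position.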

[22] = system: primary human GCB DLBCL cells; test: Primary human DLBCL ex vivo viability, trypan blue; format: cell-based; conditions: 0.8 µM, 48 hr
Outline: as §5

caspase-8 = caspase-8 (Homo sapiens, UniProt Q14790); test: Caspase selectivity; format: biochemical
TMD8 xenografts = test: TMD8 xenograft in NOD-SCID mice; format: in vivo; conditions: IP 25 mg/kg/day, 14 injections
Outline: as §4

Chain of caspase-3 (P42574 29-175 limits assumed, species assumed): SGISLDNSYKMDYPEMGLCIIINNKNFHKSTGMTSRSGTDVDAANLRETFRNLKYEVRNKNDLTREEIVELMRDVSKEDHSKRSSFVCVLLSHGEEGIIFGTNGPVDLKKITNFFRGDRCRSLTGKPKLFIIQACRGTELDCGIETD
Chain of caspase-3 (P42574 176-277 limits assumed, species assumed): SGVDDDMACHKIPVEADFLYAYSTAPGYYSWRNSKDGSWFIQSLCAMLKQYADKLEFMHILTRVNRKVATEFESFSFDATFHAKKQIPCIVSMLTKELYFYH
Chain of caspase-8 (Q14790 217-374 limits assumed): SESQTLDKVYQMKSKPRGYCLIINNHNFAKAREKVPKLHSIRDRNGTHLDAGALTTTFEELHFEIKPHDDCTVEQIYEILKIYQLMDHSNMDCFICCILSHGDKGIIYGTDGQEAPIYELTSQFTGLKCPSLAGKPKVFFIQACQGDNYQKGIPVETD
Chain of caspase-8 (Q14790 385-479 limits assumed): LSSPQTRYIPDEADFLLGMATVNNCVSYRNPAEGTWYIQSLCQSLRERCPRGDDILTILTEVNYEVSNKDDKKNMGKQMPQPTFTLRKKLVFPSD
Chain of caspase-9 (P55211 whole entry, species assumed): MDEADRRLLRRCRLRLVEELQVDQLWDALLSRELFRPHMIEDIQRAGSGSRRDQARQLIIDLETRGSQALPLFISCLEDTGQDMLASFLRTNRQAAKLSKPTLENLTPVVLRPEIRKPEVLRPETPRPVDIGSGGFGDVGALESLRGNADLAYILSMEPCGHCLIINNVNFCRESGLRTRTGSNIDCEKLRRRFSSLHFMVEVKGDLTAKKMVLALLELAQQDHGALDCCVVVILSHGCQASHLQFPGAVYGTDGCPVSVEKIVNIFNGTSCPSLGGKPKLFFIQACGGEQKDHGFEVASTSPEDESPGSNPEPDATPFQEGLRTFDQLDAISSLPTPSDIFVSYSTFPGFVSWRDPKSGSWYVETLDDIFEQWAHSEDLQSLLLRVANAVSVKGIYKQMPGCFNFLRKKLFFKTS

Z-VRPR-FMK [reference compound]
response of proliferation (OCI-Ly10 cells; 50 µM): inhibition of proliferation
response of proliferation (U2932 cells; 50 µM): relatively little response
response of proliferation (OCI-Ly3 cells; 50 µM): inhibition of proliferation
nuclear c-REL (flow cytometry) [1]: reduced nuclear c-REL to a similar extent
response of proliferation (HBL-1 cells [2]; 50 µM, 48 hr): inhibition of proliferation
response of proliferation ([3]; 50 µM): did not respond
response of proliferation (HLY-1 cells; 50 µM): relatively little response
response of proliferation (TMD8 cells; 50 µM, 48 hr): inhibition of proliferation

COCCOc1nc(-c2ccc(Cl)c(Cl)c2)n(-c2ccc(NC(=O)CCl)cc2)n1 [MI-2]
GI50 (OCI-Ly10 cells; OCI-Ly10, single dose): 400 nM
nuclear c-REL (western blot) [4]: clear reduction of nuclear c-REL
nuclear p65 levels (western blot) [4]: did not affect p65 levels
inhibition reached [5]: ~100%
reduction in NF-κB reporter activity ([6]; 8 hr): 20%
reduction in NF-κB reporter activity ([6]; 24 hr): 50%
intracellular concentration (HBL-1 cells [7]; HBL-1, 0.2 µM, 2 hr): 5 µM
free intracellular drug (HBL-1 cells [7]; HBL-1, 0.2 µM, by 12 hr): virtually no detectable free MI-2
increase in intracellular concentration (HBL-1 cells [7]; HBL-1 exposed to 0.02, 0.2, or 2 µM for 2 hr, washed three times): 18- to 30 fold
apoptosis (caspase-3/7 cleavage) [8]: dose-dependent apoptosis within 48 hr
growth inhibition (U2932 cells; U2932, single dose): resistant
cell number and apoptosis (HBL-1 and TMD8 cells): profoundly suppressed
proliferation (CFSE dilution) (OCI-Ly1): did not affect OCI-Ly1
covalent binding by LC-MS [9]: markedly reduced covalent binding
GI50 (OCI-Ly3 cells; OCI-Ly3, single dose): 400 nM
recovery of cells (HBL-1 cells [10]): only started to become evident after 48 hr
apoptotic cells (TUNEL) relative to vehicle (HBL-1 xenografts): significant increase in apoptotic cells
c-REL nuclear protein in tumor sections (HBL-1 xenografts): reduced c-REL nuclear protein
proliferation (Ki-67 staining) compared to vehicle (HBL-1 xenografts): significant decrease in proliferation
tumor growth versus vehicle (HBL-1 xenografts): profoundly suppressed the growth
activity against caspase-9 (caspase-9): little activity
nuclear c-REL (flow cytometry) [1]: reduced nuclear c-REL to a similar extent
GI50 (HBL-1 cells [2]; HBL-1): 200 nM
growth inhibition ([3]; two GCB-DLBCL cell lines, single dose): resistant
25% growth-inhibitory concentration (GI25) [11]: high-nanomolar range
Complete peripheral blood counts, biochemistry, and liver function tests (C57BL/6 mice; daily IP 25 mg/kg over 14 days): normal
toxicity 1: physical indicators of sickness (C57BL/6 mice; daily IP, increasing doses 0.05 to 25 mg/kg over 10 days, cumulative 51.1 mg/kg): no evidence of lethargy, weight loss
enrichment of Z-VRPR-FMK signature (GSEA) [12]: significantly enriched among genes downregulated after MI-2 treatment
response of primary cases (cell number and viability) [13]: two of the non-GCB cases responded
inhibition of MALT1 cleavage of CYLD ([14]; HBL-1, 5 µM for 8 hr, Z-VRPR-FMK 50 µM positive control): most potent compound
MALT1-mediated cleavage of CYLD ([14]; HBL-1, increasing concentrations, 24 hr): dose-dependent decrease in MALT1-mediated cleavage
proliferation (CFSE dilution) [15]: substantially inhibited proliferation
activity against caspase-3 (caspase-3): little activity
cell number and apoptosis (OCI-Ly1 cells): no effect on OCI-Ly1 cells
NF-κB induction by PMA/ionomycin [16]: significantly inhibited NF-κB induction
growth inhibition (HLY-1 cells; HLY-1, single dose): resistant
covalent binding by LC-MS [17]: can bind covalently to MALT1
apoptotic cells (TUNEL) relative to vehicle (OCI-Ly1 xenografts): not in OCI-Ly1 xenografts
proliferation (Ki-67 staining) compared to vehicle (OCI-Ly1 xenografts): no difference
tumor growth versus vehicle (OCI-Ly1 xenografts): no effect on the growth
binding by HSQC NMR [18]: robust interaction
NF-κB induction by PMA/ionomycin [19]: did not significantly affect
inhibition of caspase-3/7 activity or apoptosis in cell-based assays (caspase-3/7 activity): did not inhibit
cell cycle (BrdU-DAPI) (HBL-1 cells [20]): dose-dependent decrease in S phase
cleavage of A20, BCL10, and RELB [21]: diminished the abundance of cleaved forms and/or increased the abundance of full-length proteins
response of primary cases (cell number and viability) [22]: none of the GCBs did
activity against caspase-8 (caspase-8): little activity
GI50 (TMD8 cells; TMD8): 500 nM
apoptotic cells (TUNEL) relative to vehicle (TMD8 xenografts): significant increase in apoptotic cells
proliferation (Ki-67 staining) compared to vehicle (TMD8 xenografts): significant decrease in proliferation
tumor growth versus vehicle (TMD8 xenografts): profoundly suppressed the growth
